Bioassay records (PubChem)
D1 mod: D1 CRE-luciferase signal change, two-sided – cell-based, HEK293 D1, dopamine EC30, D1 allosteric modulator project, primary screen | 58,000 tested, 5.9% active | B-score at 10 µM | AID 641, 2007 | dopamine EC30 potentiation; actives deviate in either direction | D(1A) dopamine receptor (Homo sapiens), P21728;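 active means luminescence count or its row- and column-corrected plate score outside the 99.7% band of the plate's sample wells, on either side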
M1 antag: antagonists of rat M1 muscarinic receptor | 64,000 tested, 3.4% active | Muscarinic acetylcholine receptor M1 (Rattus norvegicus), P08482 | AID 628, 2007 | B-score at 10 µM | CHO-M1 cells, Fluo-4 calcium, ACh EC80 antagonist mode; stronger effect = lower value;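 active means calcium fluorescence response, raw or row-and-column corrected B-score, differing from the plate sample mean either way at a set confidence level, mostly lower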
S1P1 ag pot: S1P1 agonists and agonism potentiators, primary screen, cell-based, primary and confirmation screens, CRE-bla reporter | Sphingosine 1-phosphate receptor 1 (Homo sapiens), P21453 | S1P1 CRE-bla cells, forskolin, beta-lactamase FRET, potentiator mode; S1P1 agonist co-added at EC20, 2 nM; 100% = saturating reference agonist, 0% = basal | activation, % at 9.5 µM | 56,000 tested, 0.57% active;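 active means activation above a cutoff set at the mean activation of all tested compounds plus 3 SD, cut at about 54% in these data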;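 further: forskolin at 4 µM as EC80 and the EC20 agonist is SEW2871; 100% = SEW2871 at its EC100 plus forskolin at EC80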
Target sequence (P21453 whole entry, looked up): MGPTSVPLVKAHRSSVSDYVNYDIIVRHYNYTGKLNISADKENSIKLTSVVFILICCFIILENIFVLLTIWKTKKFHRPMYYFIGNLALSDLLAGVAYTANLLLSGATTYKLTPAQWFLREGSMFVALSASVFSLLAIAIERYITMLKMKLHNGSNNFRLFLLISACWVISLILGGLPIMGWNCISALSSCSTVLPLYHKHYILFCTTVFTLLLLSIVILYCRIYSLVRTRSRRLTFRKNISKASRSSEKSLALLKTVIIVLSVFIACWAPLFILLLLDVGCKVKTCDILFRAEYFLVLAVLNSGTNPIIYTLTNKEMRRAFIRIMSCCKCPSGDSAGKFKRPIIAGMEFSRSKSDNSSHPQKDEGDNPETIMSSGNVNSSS
M1 agonist: M1 muscarinic receptor agonists, primary screen, CHO-M1 cells, Fluo-4 calcium, agonist mode; Fluo-4 calcium fluorescence; stronger effect = higher value; B-score at 10 µM; 64,000 tested, 3% active; AID 626, 2007;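 active means fluorescence rise, raw or as B-score row- and column-corrected plate score, outside the 99.7% band of its plate's samples, either direction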
S1P3 ag: human S1P3 receptor agonists, primary screen, cell-based, primary and confirmation, NFAT-BLA reporter. 60,000 tested, 0.1% active. AID 373, 2006. S1P3 NFAT-BLA reporter cells, agonism, FRET ratio; relative to 1 µM S1P, basal subtracted. activation, % at 4.5 µM;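 active means activation above the screen-wide mean plus 3 SD, cut at about 4.5% in these data, passing the limit was not always enough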
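Assay system: CHO cells stably expressing human S1P3, Gα16 and NFAT-β-lactamase reporter. Timing: overnight plating, 4 h compound 37 °C, 2 h substrate RT. Signal: β-lactamase FRET emission ratio 460/535 nm. Measure: percent activation versus median 1 µM S1P response, basal-subtracted, per plate. Repeats: primary screen single test, confirmation screen in triplicate.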
M1 antag confirm: rat M1 muscarinic receptor antagonists, confirmation, CHO cells, Fluo-4 calcium, duplicate; 1,700 tested, 43% active; shares compounds with M1 antag; calcium response (max-min fluorescence) at 10 µM; ACh EC80 antagonism; stronger effect = lower value;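 active means calcium response below the same-plate mean of wells given acetylcholine alone at its 80%-effect dose, minus 3 SD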;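 further: raw fluorescence intensity difference in arbitrary instrument units and not normalized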
mGluR4 antag: human mGluR4 response to M1 antagonist hits, M1 allosteric modulator project, cell-based, antagonist mode, secondary assay 1; fluorescence response (max-min) at 10 µM; 1,700 tested, 0.9% active; CHO-mGluR4 calcium flux, Fluo-4 fluorescence, glutamate EC80; stronger effect = lower value; shares compounds with M1 antag;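 active means fluorescence response below the plate's average for near-maximal glutamate wells, less 3 SD of those wells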;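 further: raw unnormalized fluorescence span taken in the window right after glutamate addition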
Numbers without * were called inactive; . = no result shown. A selection: hits, their analogues and other compounds. The true share with any hit is near 11%.

SMILES | D1 mod | M1 antag | S1P1 ag pot | M1 agonist | S1P3 ag | M1 antag confirm | mGluR4 antag
Cc1ccc(Nc2nc(OC(C(F)(F)F)C(F)(F)F)nc(N3CCOCC3)n2)cc1 | -0.25 | -3.7* | . | 0.16 | . | 604 | 232
O=C(NC12CC3CC(CC(C3)C1)C2)N1CCN(C(=O)C2CCCO2)CC1 (centres undefined) | -0.39 | -1.8* | . | -0.68 | -1 | 542 | 209
COc1ccc(C)cc1S(=O)(=O)N1CCCCC1 | -0.081 | -0.1 | -1 | -0.37 | 0 | . | .
COc1ccccc1C(=O)N(Cc1nc(-c2ccc(Cl)cc2)no1)C(C)C | -0.41 | -0.53 | -13 | -0.33 | 0 | . | .
O=C(O)Cn1cnc2scc(-c3cccs3)c2c1=O | 0.8 | 0.84 | -2 | -0.0019 | 1 | . | .
CC1CCN(CCc2nc3cc(NC(=O)Nc4ccccc4)ccc3n2C)CC1 | -0.24 | -10* | 15 | -1.1 | 1 | 302* | 209
COc1ccc(-c2nc(CSCC(=O)N3CCC(C(N)=O)CC3)c(C)o2)cc1OC | 0.71 | 0.48 | -32 | 0.44 | 0 | . | .
CC1CCN(Cc2nc3c(c(=O)n(C)c(=O)n3C)n2Cc2c(F)cccc2Cl)CC1 | 0.56 | 0.38 | -14 | 0.02 | 0 | . | .
CC(=O)NC1C(=O)Nc2c1cccc2C(F)(F)F (centres undefined) | -0.032 | 0.31 | -12 | -0.26 | -2 | . | .
COC(=O)c1cc(NC(=O)C2COc3ccccc3O2)cc(C(=O)OC)c1 (centres undefined) | 1.9 | -13* | 17 | 0.27 | 0 | 668 | 216
Cc1cc(C)c2c(CN3CCN(Cc4ccc5c(c4)OCO5)CC3)cc(=O)oc2c1C | -0.29 | -6.2* | -14 | 0.075 | -1 | 376* | 256
O=C(Cn1nc(-c2ccc(Cl)cc2)ccc1=O)NCC1CCCO1 (centres undefined) | -0.12 | -0.8* | 6 | 0.58 | 1 | 575 | 261
CCn1c2ccccc2c2nc3cc(OC)c(OC)cc3nc21 | -0.011 | -5.7* | -79 | 1.5 | 1 | 462 | 154*
Cn1c(CCN2CCCCC2)nc2cc(NC(=O)C3CCCCC3)ccc21 | -1.4 | -3.8* | -7 | -0.23 | 0 | 408* | 198
O=c1ccc2cc3c([nH]c4ccc(Br)cc43)oc-2c1O | 0.51 | -1.4* | -11 | 0.23 | 2 | 629 | 227
CCOC(=O)C(NC(C)=O)(Nc1ccc(F)cc1)C(F)(F)F (centres undefined) | 0.18 | 0.87 | 20 | 0.27 | 1 | . | .
O=C1CC(O)(C(F)F)Oc2ccc3ccccc3c21 (centres undefined) | 1.2 | -2.6* | 15 | -0.78 | -1 | 600 | 271
CCCCNS(=O)(=O)c1ccc2nc(SCC(=O)c3ccc(C#N)cc3)[nH]c2c1 | -0.024 | 0.54 | 13 | -0.48 | 0 | . | .
CN(C)C(=O)CSc1nc(SCC(=O)N(C)C)n(-c2ccccc2)n1 | 0.18 | 0.24 | -3 | 0.78 | 0 | . | .
C=CCN1C(=Nc2cccnc2)SCC1(O)c1ccc(C)cc1 (centres undefined) | -0.19 | -2.2* | 77* | 2 | 0 | 478* | 203
Cc1cc(C)n(-c2c(F)c(F)c(CN3CCCCC3)c(F)c2F)n1 | . | -2.5* | -8 | 0.028 | -1 | 640 | 187
CC1CCCN(C(C(=O)Nc2ccc3c(c2)OCO3)c2ccccc2)C1 (centres undefined) | -0.85 | -5* | 34 | 0.16 | 0 | 479* | 253
C=CCn1c(Br)nc2c1c(=O)n(C)c(=O)n2C | 0.24 | -0.35 | -9 | -0.39 | 0 | . | .
COc1cccc(C(C(=O)NCc2ccco2)N(C(=O)Cn2nnc3ccccc32)C2CC2)c1OC (centres undefined) | -0.37 | 1.2 | 5 | -0.18 | 0 | . | .
COc1ccc(N2CCN(c3ncnc4nc[nH]c34)CC2)cc1 | 3.2 | 0.095 | -7 | -2.3 | 0 | . | .
SMILES | D1 mod | M1 antag | S1P1 ag pot | M1 agonist | S1P3 ag | M1 antag confirm | mGluR4 antag
CCn1nnnc1-c1ccc(OC)c(S(=O)(=O)NCCc2ccccc2)c1 | 0.067 | 0.27 | 16 | -0.8 | -1 | . | .
COc1ccc(-c2csc(=Nc3ccccc3)n2CCO)cc1 | . | 0.094 | . | 2 | . | . | .
Cc1ccccc1OCc1nc(-c2ccc(NC(=O)c3ccco3)cc2)no1 | 0.15 | 0.45 | . | -0.12 | . | . | .
CC(C)c1nnc(NC(=O)Cc2cccs2)s1 | -0.51 | -0.85 | -4 | 2 | 0 | . | .
CCCC1COC(Cn2cncn2)(c2ccc(C)cc2)O1 (centres undefined) | 2.5 | -13* | 11 | 1.2 | -1 | 667 | 245
Cc1oc2c(c1C(=O)NCc1ccccc1)CCCC2 | . | -3.7* | -11 | 0.37 | -1 | 643 | 188
Cc1ccc2nc3ccc(N4CCCC4)nn3c(=O)c2c1 | 0.27 | -1 | -20 | -0.03 | -1 | . | .
O=C(c1ccccc1)C1C(=O)c2ccccc2C1=O | 0.47 | 0.072 | -8 | 0.23 | 0 | . | .
O=C(Cn1c(=O)oc2cc(S(=O)(=O)N3CCc4ccccc43)ccc21)NC1CCCC1 | 0.015 | -4.3* | 18 | 0.06 | 0 | 503* | 186
O=C(CCSc1nc(-c2ccco2)cc(C(F)(F)F)n1)N1CCCc2ccccc21 | -0.59 | . | . | . | 0 | . | .
Cn1c(SCC2CCCCC2)nnc1-c1ccncc1 | 0.35 | 0.11 | 11 | 0.056 | -1 | . | .
O=C(Nc1ccc(N2CCN(C(=O)c3ccco3)CC2)c(Cl)c1)c1cc2ccccc2o1 | -1.1 | . | . | . | -2 | . | .
O=C(CCN1CCc2ccccc2C1)Nc1cccc(F)c1 | -1.1 | -1* | . | 0.67 | 0 | 601 | 250
CCOC(=O)c1ccc(N2C(=O)C3C(C2=O)C(C(=O)c2ccc(Cl)cc2)N2CCCC32)cc1 (centres undefined) | 0.74 | -1.7* | -14 | 0.33 | -1 | 514 | 218
O=C(CCn1nnc2ccccc21)N1CCC(O)(c2cccc(F)c2)CC1 | -0.49 | 1.2 | . | 0.54 | . | . | .
Cc1ccc(C(C)C)c(OCc2nc(-c3nonc3N)no2)c1 | . | -2.4* | 92* | -1.8 | 17* | 566 | 256
CN(CC(=O)N1CCCc2c1c(=O)oc1ccc(O)cc21)Cc1ccccc1 | -1.2 | -6.5* | -8 | 0.74 | 0 | 467* | 212
CCOc1ccccc1NC(=O)c1cc(CC(C)C)oc1C | -0.54 | -2.4* | . | -0.29 | 0 | 650 | 241
